Screening results: PubChem BioAssay, Broad Institute
Shown are actives, neighbours in structure and some others; about 1.3% of the full set was active somewhere.
XiGFP reactiv: activators of inactive X chromosome reactivation, primary screen, imaging, XiGFP fibroblasts, GFP high-content imaging, set 2. XiGFP mouse fibroblasts, % GFP-positive cells imaging, 3 d; cells co-treated with 5-aza-dC sensitizer; scaled so ellipticine positive control = 100%. activation, % at 7.58 µM. 0.055% of 360,000 active. AID 743238, 2013;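 active = mean normalized replicate activation at least 10% and every replicate at or above 10%; inconclusive = only one of the two criteria met; inactive = mean below 10% and not all replicates reach 10%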;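 note: 0% = median of on-plate neutral control wells and 100% = ellipticine 6 µM median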
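Material: XiGFP fibroblasts, SV40-immortalized; Buffer or medium: DMEM containing 5-aza-dC; Compound dosing: single point; Times: 3 days compound exposure.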
RAD54 branch: inhibitors of human RAD54 branch migration, primary screen, biochemical, fluorescence, single point; 0.14% of 360,000 active; AID 602329, 2012; RAD54 Holliday junction branch migration, FAM/BHQ fluorescence; inhibition, % at 10.4 µM; DNA repair and recombination protein RAD54-like (Homo sapiens), Q92698;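 active = mean normalized replicate activity at least 40 and at least half of replicates scoring 40 or more; inconclusive = only one of the two criteria met; inactive = mean below 40 and under half of replicates reaching 40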;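 note: 0% = median of neutral control wells and 100% = median of positive control wells; inhibitors cause a drop in the FAM fluorescence signal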
RAD52 anneal inh: RAD52 DNA annealing inhibitors, primary screen, biochemical, FRET, single point, set 2. recombinant RAD52 DNA annealing, FRET fluorescence. DNA repair protein RAD52 homolog (Homo sapiens), P43351. AID 651710, 2012. 0.46% of 360,000 active. inhibition, % at 18.7 µM;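 active = every replicate showing at least 50% inhibition; inconclusive = mean inhibition at least 50% but not in every replicate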
S100A4 MyoIIA: inhibitors of S100A4-myosin IIA peptide binding, primary screen, biochemical, fluorescence polarization, TAMRA-MyoIIA peptide. AID 652163, 2013. 0.14% of 360,000 active. inhibition, % at 10.7 µM;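 active = mean inhibition of at least 70% across replicates, with every replicate also reaching that level; inconclusive = mean inhibition reaches 70% but some replicates fall short; inactive = mean inhibition below 70%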
Target sequence (P26447 whole entry, looked up): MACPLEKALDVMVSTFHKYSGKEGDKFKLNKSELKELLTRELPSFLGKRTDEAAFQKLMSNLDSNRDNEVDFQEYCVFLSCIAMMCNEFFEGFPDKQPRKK
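System – human S100A4 monomer protein, biochemical binding assay · Buffer or medium – Calcium-containing HEPES buffer, pH 7.2 · Timing – 5 min between mix addition and reading · Also added – TAMRA-labelled myosin IIA heavy-chain peptide probe, 5 nM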
MLL AF4-AF9 inh: inhibitors of AF4 peptide binding to AF9, primary screen, biochemical, AlphaScreen, biotin-AF4 peptide, FLAG-AF9, single point; Protein AF-9 (Homo sapiens), P42568; inhibition, % at 10 µM; 0.47% of 350,000 active; AID 651704, 2012;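 active = every replicate reaching a set inhibition limit, whatever the replicate mean, cut at about 25% in these data; inconclusive = mean inhibition reaches that limit but some replicates miss it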;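 note: 0% = plate neutral control median and 100% = total signal loss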
Target sequence (P42568 whole entry, looked up): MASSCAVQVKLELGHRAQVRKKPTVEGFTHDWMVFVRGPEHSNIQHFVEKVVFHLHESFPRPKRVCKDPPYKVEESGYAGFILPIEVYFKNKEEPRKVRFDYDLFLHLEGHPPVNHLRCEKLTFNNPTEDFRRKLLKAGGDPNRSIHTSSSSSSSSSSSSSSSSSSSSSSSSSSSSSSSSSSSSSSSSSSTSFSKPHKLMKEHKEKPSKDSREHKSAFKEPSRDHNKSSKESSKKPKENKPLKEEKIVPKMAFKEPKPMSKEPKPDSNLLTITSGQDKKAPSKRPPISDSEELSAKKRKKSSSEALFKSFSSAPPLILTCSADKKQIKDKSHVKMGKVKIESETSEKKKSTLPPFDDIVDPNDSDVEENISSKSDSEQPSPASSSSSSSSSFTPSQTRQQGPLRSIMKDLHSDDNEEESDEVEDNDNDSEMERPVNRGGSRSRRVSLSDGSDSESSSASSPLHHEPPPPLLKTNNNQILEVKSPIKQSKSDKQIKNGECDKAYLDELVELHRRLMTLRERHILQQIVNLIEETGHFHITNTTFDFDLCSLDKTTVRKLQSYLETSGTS
CASP6 VEID inh: human caspase-6 inhibitors, primary screen, biochemical, VEID-R110 fluorescence, single point, set 2 | AID 686996, 2013 | inhibition, % at 12.5 µM | P55212 | purified caspase-6, Z-VEID-R110 cleavage fluorescence | 0.53% of 350,000 active;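 active = mean inhibition across replicates at least about 35%, with every replicate also reaching that limit, limit read from the data; inconclusive = only one of the two criteria met; inactive = neither criterion met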;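 note: 0% = median of neutral control wells and 100% = no fluorescence left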
RAD52 DNA ctr: DNA-binding compounds via dye displacement, dose response, artefact control for RAD52 inhibitor project, biochemical, fluorescence polarization, cherry-pick | Salmon sperm DNA/acridine orange FP displacement | AC50, µM | AID 652128, 2013 | 8% of 1,000 active | shares compounds with RAD52 anneal inh;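 active = fitted half-maximal concentration for signal loss at or below twice the highest dose tested, in every separate run, actives reach about 64 µM in these data; inconclusive = runs disagree, or flat partial signal loss, or poor fit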
The depositor's hits bear a star; i = inactive; u = inconclusive; x = not tested or not shown.

SMILES | XiGFP reactiv | RAD54 branch | RAD52 anneal inh | S100A4 MyoIIA | MLL AF4-AF9 inh | CASP6 VEID inh | RAD52 DNA ctr
Cc1ccc(NC(=O)C2CCCN(S(=O)(=O)c3c(C)noc3/C=C/N(C)C)C2)c(C)c1 (stereo not given) | 0 | -7 | -48 | -3 | 2 | -4 | x
COc1cccc(NC(=O)Nc2ccc3c(c2)C(=O)N(C)[C@@H]2CC[C@@H](CC(=O)O)O[C@H]2CO3)c1 | 0 | -9 | x | x | x | x | x
CC(=O)Nc1cccc(Oc2nc(NCCN(C)C)nc3ccsc23)c1 | 0 | 11 | 90* | -19 | 5 | -73 | i
CCCC(=O)Nc1ccc2c(c1)C(=O)N(C)C[C@@H](OC)[C@@H](C)CN(Cc1ccccn1)[C@@H](C)CO2 | 3 | 0 | -6 | 12 | -6 | 4 | x
O=C(Nc1ccccc1F)N[C@@H]1CC[C@H](CCNC(=O)C2CCCCC2)O[C@@H]1CO | 0 | -5 | -6 | 52 | -1 | 0 | x
O=C1C(CSCc2ccccc2)NC(=S)N1c1ccccc1 (stereo not given) | 0 | 7 | 56* | 1 | -3 | -6 | i
O=C(C[C@H]1C[C@@H]2c3cc(NS(=O)(=O)c4ccc(F)cc4)ccc3O[C@@H]2[C@@H](CO)O1)NCc1cc(F)ccc1F | 0 | -5 | 7 | 3 | 2 | 1 | x
CC(=O)Nc1ccc(Nc2ccc3c4c(cc(=O)n3C)-c3ccccc3C(=O)c24)cc1 | 0 | x | -27 | 18 | 4 | 5 | x
O=C1c2ccccc2C(=O)c2c(NCCCN(CCO)CCO)cccc21 | 0 | x | 93* | -39 | u | -6 | 4.3µM*
CCN1CCN(c2cc(C)c3cc(NC(=S)N4CCN(c5ccccc5)CC4)ccc3n2)CC1 | 0 | 8 | -14 | -4 | 5 | -13 | x
Cc1noc(C)c1S(=O)(=O)Nc1ccc2c(c1)C(=O)N([C@@H](C)CO)C[C@@H](C)[C@@H](CN(C)C(=O)Cc1ccccc1)OCCCC[C@@H](C)O2 | -1 | 2 | -20 | 6 | 3 | 3 | x
COc1ccc(OC)c(/C=N/NC(=O)c2cc[n+](CC(=O)c3ccccc3)cc2)c1 | x | 9 | 57* | 3 | 7 | -9 | i
Cc1cc(N2CCN(C)CC2)nc2ccc(NC(=S)NCc3cccs3)cc12 | 0 | 38 | 63* | 5 | x | -12 | i
O=c1[nH]c2cc(Cl)cc([N+](=O)[O-])c2c2ccc(Cl)cc12 | 0 | 2 | -12 | -1 | -1 | -2 | x
CCn1c(C)c(C(C)=O)c(NCc2ccccc2)nc1=S | x | 7 | 68* | -5 | 19 | 2 | i
CCN(CC)CCCN(C(=O)c1ccc(Br)cc1)c1nc(-c2ccc(OC)cc2)cs1 | 0 | 23 | 57* | -2 | 31* | -9 | i
O=C(C[n+]1ccc2ccccc2c1)c1ccccc1 | 0 | 3 | -2 | -4 | 3 | -7 | x
CCCCCCCCCCCCCCCC[N+](C)(C)Cc1ccc(F)cc1 | 0 | x | 91* | -12 | 5 | -196 | 26µM*
CC(C)NC(=O)N1C[C@@H]2[C@H](c3ccccc31)[C@@H](CO)N2Cc1ccccc1 | 0 | -1 | -10 | -20 | 1 | -4 | x
CCC(=O)N1C[C@@H](C)[C@H](OC)CN(C)C(=O)c2cc(NS(C)(=O)=O)ccc2OC[C@@H]1C | 0 | 1 | 3 | 2 | -1 | -1 | x
COc1ccc(OC)c2sc(N(CCN(C)C)C(=O)c3cc(Cl)sc3Cl)nc12 | 0 | x | 51* | 12 | 21 | -3 | i
CC1CCCCN1CCNC(=O)c1cc2c(-c3ccccc3F)nn(C)c2s1 (stereo not given) | 0 | 14 | 56* | -13 | 1 | 1 | i
C[C@@H]1CN([C@H](C)CO)C(=O)c2cc(C3=CCCC3)cnc2O[C@@H]1CN(C)C(=O)NC1CCCC1 | 0 | -12 | 5 | -13 | -22 | 1 | x
CCCN1[C@H](C(=O)NCc2ccccn2)[C@@H](CO)[C@@H]2Cn3c(ccc(C4=CCCC4)c3=O)[C@@H]21 | 0 | 0 | -90 | 12 | -1 | 8 | x
O=C(CC(C(=O)O)c1cccc(Br)c1)c1ccc(Cl)cc1 (stereo not given) | 0 | 9 | 108* | 0 | 0 | -3 | i
SMILES | XiGFP reactiv | RAD54 branch | RAD52 anneal inh | S100A4 MyoIIA | MLL AF4-AF9 inh | CASP6 VEID inh | RAD52 DNA ctr
CN1CCN(C2CCN(c3ccc(Nc4nnc(Cl)c(Nc5ccccc5S(C)(=O)=O)n4)c(OC(CF)CF)c3)CC2)CC1 | 1 | 2 | 51* | 0 | x | -65 | i
COc1ccc2cc3cc(C(=O)NCCN4CCc5ccccc5C4)oc3nc2c1 | x | 31 | x | x | x | x | x
Cc1ccc(C(CC(=O)c2ccc(Cl)cc2)C(=O)O)cc1 (stereo not given) | 0 | -8 | -3 | -2 | -9 | 1 | x
O=C(C[C@@H]1C=C[C@H](NC(=O)Nc2cc(F)ccc2F)[C@H](CO)O1)NCc1ccc2c(c1)OCO2 | 0 | -5 | -18 | 3 | -6 | -1 | x
Cc1cc(N2CCCC2)nc2ccc(NC(=S)NCCCOC(C)C)cc12 | 0 | x | 58* | -2 | 10 | x | i
O=C(N[C@H]1CC[C@H](CCn2cc(Cc3ccccc3)nn2)O[C@@H]1CO)c1cnccn1 | 1 | -2 | -10 | 0 | -2 | 1 | x
COc1cc2ccccc2cc1C(=O)N(CCN(C)C)c1nc2ccc(Br)cc2s1 | 0 | 7 | 51* | -3 | 23 | -4 | i
CC(C)CNC(=O)C1(C)CCCCCN1C(=O)c1cc2ccccc2s1 (stereo not given) | 0 | -8 | 7 | 0 | -3 | 2 | x
Cc1cccc(OCC(=O)Nc2ccc3c(c2)nc(CN2CCCCC2)n3C)c1 | 0 | x | 67* | -1 | -9 | -14 | i
C[C@@H]1CN([C@@H](C)CO)C(=O)c2cc(NC(=O)C3CC3)ccc2O[C@H]1CN(C)Cc1ccc2c(c1)OCO2 | 0 | 3 | 8 | -4 | 0 | -4 | x
COc1ccc(N2CCc3c(C)nc4c(OC)cc(OC)cc4c32)cc1 | 0 | x | 87* | 4 | 3 | 0 | i
COc1cc2cc(CN(CCc3cccc(C)c3)C(=S)NCCCN(C)C)c(=O)[nH]c2cc1OC | 0 | x | 51* | -1 | -34 | 2 | i
C[C@@H]1CN(C)C(=O)c2cc(N(C)C)ccc2O[C@@H]1CN(C)C(=O)OC(C)(C)C | 0 | x | x | x | x | x | x
